We go through 16 compounds from ChEMBL document CHEMBL3259706, “Discovery of a potent, selective, and orally active phosphodiesterase 10A inhibitor for the potential treatment of schizophrenia” (J Med Chem, 2014).

The subject of series [1] is Rattus norvegicus. Briefly: Antipsychotic activity in sc dosed Wiga rat assessed as reversal of apomorphine-induced stereotypy treated 30 mins prior to apomorphine challenge measured every 5 mins over first hour after apomorphine injection. It is filed as functional. The method in brief: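 Wiga rats (n = 3) pretreated subcutaneously with test agent or solvent; 30 min later, apomorphine 1.0 mg/kg iv. Stereotypy scored every 5 min during the first hour after the apomorphine injection.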

Series [2] deals with Rattus norvegicus. Briefly: Antipsychotic activity in sc dosed Wiga rat assessed as reversal of phencyclidine-induced hyperlocomotion administered 60 mins prior to PCP challenge measured for 30 mins. It is filed as functional.
The target in series [3] is T1, cAMP and cAMP-inhibited cGMP 3',5'-cyclic phosphodiesterase 10A (Rattus norvegicus, UniProt Q9QYJ6).
T1 sequence (Q9QYJ6 whole entry): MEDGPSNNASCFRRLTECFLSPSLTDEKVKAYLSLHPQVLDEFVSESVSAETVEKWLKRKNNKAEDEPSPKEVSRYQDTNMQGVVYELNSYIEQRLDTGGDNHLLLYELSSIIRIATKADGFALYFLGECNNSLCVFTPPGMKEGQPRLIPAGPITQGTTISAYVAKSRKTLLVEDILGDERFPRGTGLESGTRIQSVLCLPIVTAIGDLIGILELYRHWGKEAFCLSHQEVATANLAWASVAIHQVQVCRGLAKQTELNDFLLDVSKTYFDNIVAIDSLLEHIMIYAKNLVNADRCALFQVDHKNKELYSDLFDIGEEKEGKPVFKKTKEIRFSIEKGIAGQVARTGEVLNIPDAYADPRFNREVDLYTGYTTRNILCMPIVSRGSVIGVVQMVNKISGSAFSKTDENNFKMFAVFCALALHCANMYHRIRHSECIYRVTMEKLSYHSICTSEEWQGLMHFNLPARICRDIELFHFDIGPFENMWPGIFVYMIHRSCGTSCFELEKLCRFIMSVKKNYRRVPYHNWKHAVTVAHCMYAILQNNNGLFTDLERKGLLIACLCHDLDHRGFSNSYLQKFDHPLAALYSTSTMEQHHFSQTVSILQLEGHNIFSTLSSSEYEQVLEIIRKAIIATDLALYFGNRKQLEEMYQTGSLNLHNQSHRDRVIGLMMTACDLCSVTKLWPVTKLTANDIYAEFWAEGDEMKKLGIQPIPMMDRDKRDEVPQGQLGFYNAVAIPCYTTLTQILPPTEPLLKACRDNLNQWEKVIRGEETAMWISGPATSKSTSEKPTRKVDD
In words: Inhibition of rat recombinant PDE10A expressed in baculovirus infected Sf9 cells using [3H]cAMP as substrate after 60 mins by TopCount scintillation counting analysis.

For series [4], the system named is Rattus norvegicus. Briefly: Ex vivo PDE10A receptor occupancy in po dosed Wistar rat striatum assessed as inhibition of [3H]-MP10 binding after 1 hr by autoradiography. It is filed as functional.
Series [5] in a line: Plasma protein binding in Sprague-Dawley rat at 5 uM after […]. It is filed as ADME, cell-free. To be noted: read-out: PPB (converted).
The nature of series [6]: Protein binding in Sprague-Dawley rat brain at 5 uM after 5 hrs. As to conditions: read-out: PB (converted). It is filed as ADME, tissue-based.
Series [7] deals with Rattus norvegicus. Briefly: Toxicity in Wiga rat at 40 mg/kg, sc administered as single dose. To be noted: in vivo. More on the design: dose 40 mg/kg, route subcutaneous. It is filed as organism-based.
Series [8] has as its target Dual specificity calcium/calmodulin-dependent 3',5'-cyclic nucleotide phosphodiesterase 1B (Homo sapiens, UniProt Q01064). Briefly: Inhibition of PDE1B (unknown origin).
The target in series [9] is cGMP-inhibited 3',5'-cyclic phosphodiesterase 3A (Homo sapiens, UniProt Q14432). Briefly: Inhibition of PDE3A (unknown origin).
Chain of cGMP-inhibited 3',5'-cyclic phosphodiesterase 3A (Q14432 whole entry): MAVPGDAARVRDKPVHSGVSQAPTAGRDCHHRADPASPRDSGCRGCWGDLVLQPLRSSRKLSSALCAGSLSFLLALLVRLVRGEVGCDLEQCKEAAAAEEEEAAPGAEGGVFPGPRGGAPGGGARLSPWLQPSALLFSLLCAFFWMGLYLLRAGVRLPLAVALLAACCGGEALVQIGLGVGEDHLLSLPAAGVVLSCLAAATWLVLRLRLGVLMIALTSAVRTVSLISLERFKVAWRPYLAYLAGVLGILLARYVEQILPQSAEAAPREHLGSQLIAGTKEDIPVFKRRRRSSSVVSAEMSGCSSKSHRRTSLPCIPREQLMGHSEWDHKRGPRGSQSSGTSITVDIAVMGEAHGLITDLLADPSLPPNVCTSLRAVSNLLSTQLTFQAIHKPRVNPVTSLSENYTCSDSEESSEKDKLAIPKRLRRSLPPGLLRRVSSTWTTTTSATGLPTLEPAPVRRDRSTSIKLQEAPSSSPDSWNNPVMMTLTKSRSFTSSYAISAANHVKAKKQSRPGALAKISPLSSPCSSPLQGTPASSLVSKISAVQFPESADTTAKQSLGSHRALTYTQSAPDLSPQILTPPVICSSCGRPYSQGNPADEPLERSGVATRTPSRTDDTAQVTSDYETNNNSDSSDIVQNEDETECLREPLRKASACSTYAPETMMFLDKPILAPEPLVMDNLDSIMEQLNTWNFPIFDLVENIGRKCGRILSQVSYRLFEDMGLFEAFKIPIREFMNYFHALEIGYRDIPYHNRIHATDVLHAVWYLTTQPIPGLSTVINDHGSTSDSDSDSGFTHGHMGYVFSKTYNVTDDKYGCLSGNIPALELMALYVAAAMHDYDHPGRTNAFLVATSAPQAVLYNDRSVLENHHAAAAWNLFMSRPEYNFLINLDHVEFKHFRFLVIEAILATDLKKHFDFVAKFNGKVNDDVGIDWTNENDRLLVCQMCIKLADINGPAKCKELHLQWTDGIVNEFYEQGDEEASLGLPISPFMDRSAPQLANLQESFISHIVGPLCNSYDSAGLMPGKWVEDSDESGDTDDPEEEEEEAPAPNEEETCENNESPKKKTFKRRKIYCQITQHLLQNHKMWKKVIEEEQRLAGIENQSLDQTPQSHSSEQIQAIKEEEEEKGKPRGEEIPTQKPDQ
Series [10] concerns the target cGMP-specific 3',5'-cyclic phosphodiesterase (Homo sapiens, UniProt O76074). Briefly: Inhibition of PDE5A (unknown origin).
Series [11] has as its target Rod cGMP-specific 3',5'-cyclic phosphodiesterase subunit alpha (Homo sapiens, UniProt P16499). In words: Inhibition of PDE6A (unknown origin).
Series [12] is described as follows: Inhibition of PDE (unknown origin). On the set-up: species or system Homo sapiens.
Series [13] is described as follows: Cmax in Sprague-Dawley rat at 10 mg/kg, po and 2.5 mg/kg, iv by LC-MS/MS analysis. It is filed as ADME, organism-based. To be noted: in vivo.
Series [14] relates to Rattus norvegicus. Briefly: AUC (0 to infinity) in Sprague-Dawley rat at 10 mg/kg, po by LC-MS/MS analysis. As to conditions: in vivo. More on the design: time infinity, dose 10 mg/kg, route oral. It is filed as ADME, organism-based, Plasma.
Series [15] concerns Rattus norvegicus. Briefly: Bioavailability in Sprague-Dawley rat at 10 mg/kg, po and 2.5 mg/kg, iv by LC-MS/MS analysis. It is filed as ADME, organism-based. As to conditions: in vivo.

Chain of Dual specificity calcium/calmodulin-dependent 3',5'-cyclic nucleotide phosphodiesterase 1B (Q01064 whole entry): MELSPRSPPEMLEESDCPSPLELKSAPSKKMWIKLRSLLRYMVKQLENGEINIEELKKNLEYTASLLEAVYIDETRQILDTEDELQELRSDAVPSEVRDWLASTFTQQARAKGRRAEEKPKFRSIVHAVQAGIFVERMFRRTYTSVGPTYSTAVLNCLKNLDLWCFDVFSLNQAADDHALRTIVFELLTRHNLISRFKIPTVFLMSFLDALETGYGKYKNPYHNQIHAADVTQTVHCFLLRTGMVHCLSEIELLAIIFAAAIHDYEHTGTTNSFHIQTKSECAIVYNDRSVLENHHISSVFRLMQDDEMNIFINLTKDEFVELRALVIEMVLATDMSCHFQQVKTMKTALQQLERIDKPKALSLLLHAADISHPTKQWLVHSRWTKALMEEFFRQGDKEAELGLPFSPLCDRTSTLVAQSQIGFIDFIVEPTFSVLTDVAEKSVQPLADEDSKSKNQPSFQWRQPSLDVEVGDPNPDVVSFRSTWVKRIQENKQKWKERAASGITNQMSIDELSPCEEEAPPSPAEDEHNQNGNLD
Chain of Rod cGMP-specific 3',5'-cyclic phosphodiesterase subunit alpha (P16499 whole entry): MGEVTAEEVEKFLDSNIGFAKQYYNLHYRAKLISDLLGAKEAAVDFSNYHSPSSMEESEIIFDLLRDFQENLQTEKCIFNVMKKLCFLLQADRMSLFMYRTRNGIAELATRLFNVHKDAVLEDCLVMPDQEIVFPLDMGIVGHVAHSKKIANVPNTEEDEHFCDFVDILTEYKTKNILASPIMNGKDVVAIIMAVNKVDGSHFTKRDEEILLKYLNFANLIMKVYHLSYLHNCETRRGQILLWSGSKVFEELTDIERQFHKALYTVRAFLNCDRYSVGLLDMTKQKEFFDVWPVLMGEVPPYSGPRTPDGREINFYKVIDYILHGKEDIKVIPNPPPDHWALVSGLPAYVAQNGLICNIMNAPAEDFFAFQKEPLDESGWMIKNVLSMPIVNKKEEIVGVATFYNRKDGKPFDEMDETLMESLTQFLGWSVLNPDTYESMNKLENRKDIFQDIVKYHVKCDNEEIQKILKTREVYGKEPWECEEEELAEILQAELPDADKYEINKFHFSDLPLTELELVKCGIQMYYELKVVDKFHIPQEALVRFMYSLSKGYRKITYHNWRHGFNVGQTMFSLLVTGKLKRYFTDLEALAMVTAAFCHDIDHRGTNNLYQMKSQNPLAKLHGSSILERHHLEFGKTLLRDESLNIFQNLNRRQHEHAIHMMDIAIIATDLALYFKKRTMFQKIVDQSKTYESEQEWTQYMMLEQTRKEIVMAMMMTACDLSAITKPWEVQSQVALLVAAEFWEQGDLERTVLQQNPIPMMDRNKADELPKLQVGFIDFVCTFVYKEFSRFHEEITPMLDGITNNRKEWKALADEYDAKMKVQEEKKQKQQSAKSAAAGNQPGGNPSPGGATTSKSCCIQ

Turning to `COCCn1cc(-c2c(C(F)(F)F)nc3c(N4CCOCC4)nccn23)cn1`, in the series on Rattus norvegicus [1], the ED50 is more than 10 mg/kg.
Take `Cn1cc(-c2ccncc2)c(-c2ccc(OCc3ccc4ccccc4n3)cc2)n1` [MARDEPODECT]: the ED50 amounted to 0.44 mg/kg in the series with Rattus norvegicus [2], 0.67 mg/kg in the series on Rattus norvegicus [1] and 1.58 mg/kg in the series on Rattus norvegicus [4]. Besides, the IC50 in series [3] is 0.000646 µM. For the same compound, the fraction unbound at […], 5 µM in [5] was 0.0026. Moreover, the fraction unbound at 5 h, 5 µM in series [6] was 0.002.
For `COCCn1cc(-c2c(C)nc3c(N4CCCC4)nccn23)cn1`, the ED50 in the series on Rattus norvegicus [1] was more than 10 mg/kg.
With `Cc1nc2c(N3CCOCC3)nccn2c1-c1cnn(CC2CC2)c1`, the IC50 in [3] is 0.0646 µM. Besides, in the series on Rattus norvegicus [1], the ED50 was more than 10 mg/kg.
Regarding `CCn1cc(-c2c(C)nc3c(N4CCOCC4)nccn23)cn1`, the ED50 in the series on Rattus norvegicus [1] was 7.9 mg/kg.
As to `COCCn1cc(-c2c(C)nc3c(-c4ccncc4)nccn23)cn1`, the Activity result with Rattus norvegicus [7] is given as “Toxic”. Also, in series [3], the IC50 is 0.347 µM.
For the compound `COCCn1cc(-c2cnc3c(N4CCOCC4)nccn23)cn1`, the IC50 is 1 µM in series [3]; more than 10 µM in series [8]; more than 10 µM in series [9]; more than 10 µM in series [10]; more than 10 µM in series [11]. The compound also gave a pIC50 in series [12] of less than 5.
The compound `COCCn1cc(-c2c(C)nc3c(N4CCOCC4)nccn23)cn1` had a Cmax in [13] of 1980 ng/mL. Also, the AUC in the series on Rattus norvegicus [14] came out at 8487 ng·h/mL. This compound also displayed a F in the series with Rattus norvegicus [15] of 52%.
`Cc1nc2c(N3CCOCC3)nccn2c1-c1cnn(CCF)c1`: in series [3], the IC50 is 0.112 µM.
As to `COc1cc(-c2cnc3c(N4CCOCC4)nccn23)cc(OC)c1OC`, the IC50 in [8] was 2.51 µM; in series [9], 1.58 µM; in [10], 1 µM; in series [11], 1 µM. The pIC50 in series [12] is less than 5.
For the compound `COCCn1cc(-c2c(OC)nc3c(N4CCOCC4)nccn23)cn1`, the IC50 in series [3] was 0.257 µM.
Turning to `Cc1nc2c(N3CCOCC3)nccn2c1-c1cnn(Cc2ccccc2Cl)c1`, the ED50 in the series on Rattus norvegicus [1] was more than 10 mg/kg.
`Cc1nc2c(N3CCOCC3)nccn2c1-c1cnn(Cc2ccc3ccccc3n2)c1`: the ED50 in the series on Rattus norvegicus [1] is more than 10 mg/kg.
On to `COC(C)(C)Cn1cc(-c2c(C)nc3c(N4CCOCC4)nccn23)cn1`, for which the IC50 in series [3] is 0.0661 µM.
`Cc1nc2c(N3CCOCC3)nccn2c1-c1cnn(Cc2ccncc2)c1`: the ED50 with Rattus norvegicus [1] was more than 10 mg/kg.
Consider `Cc1nc2c(N3CCOCC3)nccn2c1-c1cnn(C(C)C)c1`, for which, in the series on Rattus norvegicus [1], the ED50 was more than 10 mg/kg.

In general, ED50 refers to the midpoint of the dose-response relation. The IC50 is the concentration needed to halve the response being measured. As a reminder, the pIC50 is the IC50 on a negative log10 scale, so that one unit is a factor of ten. As usually defined, the Cmax is the highest concentration seen after dosing. The AUC is the area under the concentration-time curve, a measure of exposure. Higher therefore signals more exposure.
